Test results taken from ChEMBL document CHEMBL1142319, “New antitumor imidazo[2,1-b]thiazole guanylhydrazones and analogues” (2008).

Experiments:
Assay type in all cases: functional
Conditions in all cases: for TGI: read-out: pTGI (converted)
Cancer cell lines [1] = assay: Inhibition of human colon cancer cells
Outline: (§1)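 NCI 60-cell-line panel, with results grouped by tissue subpanel. Compounds dissolved in DMSO and tested at five 10-fold dilutions, top concentration 10^-4 M. Values given as -log molar concentration for 50% growth inhibition (pGI50), total growth inhibition (pTGI) and 50% cell kill (pLC50), with subpanel means calculated.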

Leukemia cell = assay: Inhibition of human leukemia cells; outline: as §1
Cancer cell lines [2] = assay: Inhibition of human non-small cell lung cancer cells; outline: as §1
Cancer cell lines [3] = assay: Inhibition of human CNS cancer cells; outline: as §1
Melanoma cell = assay: Inhibition of human melanoma cells; outline: as §1
Cancer cell lines [4] = assay: Inhibition of human ovarian cancer cells; outline: as §1
Cancer cell lines [5] = assay: Inhibition of human renal cancer cells; outline: as §1
Cancer cell lines [6] = assay: Inhibition of human prostate cancer cells; outline: as §1
Cancer cell lines [7] = assay: Inhibition of human breast cancer cells; outline: as §1

Compound | GI50 (Cancer cell lines [1]) [µM] | TGI (Cancer cell lines [1]) [µM] | GI50 (Leukemia cell) [µM] | TGI (Leukemia cell) [µM] | GI50 (Cancer cell lines [2]) [µM] | TGI (Cancer cell lines [2]) [µM] | GI50 (Cancer cell lines [3]) [µM] | TGI (Cancer cell lines [3]) [µM] | GI50 (Melanoma cell) [µM] | TGI (Melanoma cell) [µM] | GI50 (Cancer cell lines [4]) [µM] | TGI (Cancer cell lines [4]) [µM] | GI50 (Cancer cell lines [5]) [µM] | TGI (Cancer cell lines [5]) [µM] | GI50 (Cancer cell lines [6]) [µM] | TGI (Cancer cell lines [6]) [µM] | GI50 (Cancer cell lines [7]) [µM] | TGI (Cancer cell lines [7]) [µM]
Cc1cn2c(/C=N/Nc3ccccn3)c(-c3ccc(Cl)c([N+](=O)[O-])c3)nc2s1 | 26.3 | 42.7 | 16.6 | 33.9 | 11.5 | 30.9 | 7.76 | 19.5 | 18.2 | 38 | 9.12 | 25.7 | 15.5 | 39.8 | 11.7 | 38.9 | 13.8 | 38.9
Cc1cn2c(/C=N/NC(=N)N)c(-c3cccs3)nc2s1 | 2.57 | 8.13 | 1.82 | 4.07 | 7.76 | 25.1 | 4.27 | 11.7 | 2.24 | 5.89 | 6.46 | 17.4 | 4.27 | 14.1 | 3.02 | 12.3 | 5.75 | 18.6
COc1cc(OC)cc(-c2nc3sccn3c2/C=N/NC(=N)N)c1 | 6.03 | 14.8 | 10.2 | 19.1 | 9.33 | 20.4 | 8.13 | 17.4 | 8.51 | 17.8 | 7.94 | 17 | 8.51 | 17.8 | 9.33 | 16.2 | 10 | 20.4
N=C(N)N/N=C/c1c(-c2cccs2)nc2n1CCS2 | 17.4 | 38.9 | 18.6 | 38.9 | 28.8 |  | 19.1 | 39.8 | 21.4 | 38 | 39.8 |  | 22.9 |  | 19.5 | 36.3 | 17.4 | 40.7
N=C(N)N/N=C/c1c(-c2ccc(Cl)c([N+](=O)[O-])c2)nc2ccccn12 | 1.86 | 7.94 | 1.7 | 3.8 | 1.7 | 3.8 | 1.2 | 3.02 | 2.04 | 3.63 | 1.86 | 3.63 | 2.19 | 4.9 | 1.51 | 3.09 | 2.29 | 5.37
Cc1cc(-c2nc3n(c2/C=N/NC(=N)N)CCS3)c(C)s1 | 13.8 | 29.5 | 20.9 |  | 17 | 35.5 | 18.6 | 34.7 | 15.5 | 29.5 | 24 | 47.9 | 17.4 | 38 | 15.5 | 30.9 | 24 | 41.7
N=C(N)N/N=C/c1c(-c2ccc(Cl)c([N+](=O)[O-])c2)nc2sc3ccccc3n12 | 0.339 | 3.63 | 0.138 |  | 0.676 | 3.8 | 0.447 | 3.02 | 0.708 | 2.75 | 1.1 | 1.95 | 0.832 | 3.89 | 2.29 | 14.8 | 0.741 | 9.55
Cc1cn2c(/C=N/NC(=N)N)c(-c3ccsc3)nc2s1 | 5.37 | 20.4 | 7.76 | 46.8 | 13.8 | 41.7 | 6.92 | 19.5 | 8.13 | 19.5 | 11 | 27.5 | 10.2 | 28.2 | 7.59 | 20 | 7.76 | 22.4
COc1cc([N+](=O)[O-])c(OC)cc1-c1nc2sc(Cl)cn2c1/C=N\NC(=N)N/N=C\c1c(-c2cc(OC)c([N+](=O)[O-])cc2OC)nc2sc(Cl)cn12 | 2.24 | 7.08 | 2.34 |  | 2.04 | 3.98 | 1.62 | 2.57 | 1.91 | 5.13 | 1.82 | 3.8 | 2.19 | 4.9 | 1.95 | 3.8 | 3.31 | 6.76
N=C(N)N/N=C/c1c(-c2cccs2)nc2sccn12 | 9.77 | 24 | 6.76 | 38 | 12.9 | 29.5 | 12 | 25.7 | 15.1 | 28.8 | 10.2 | 26.9 | 8.32 | 21.9 | 12.3 | 24.5 | 14.8 | 28.2
COc1cc([N+](=O)[O-])c(OC)cc1-c1nc2sc(Cl)cn2c1/C=N\Nc1ccccn1 | 44.7 |  | 9.12 | 35.5 | 25.7 |  | 15.5 | 30.2 | 33.1 | 46.8 | 20 | 33.1 | 13.5 | 30.9 | 16.2 |  | 17.4 | 41.7
Cc1cc(-c2nc3sc(C)cn3c2/C=N/NC(=N)N)c(C)s1 | 3.72 | 11.7 | 47.9 |  | 9.77 | 25.1 | 8.32 | 18.2 | 7.41 | 15.1 | 12 | 33.1 | 14.1 | 32.4 | 4.79 | 19.1 | 4.47 | 13.5
N=C(N)N/N=C/c1c(-c2cc(Cl)sc2Cl)nc2sccn12 | 0.977 | 2.34 | 1 | 2.14 | 2.69 | 10.7 | 1.12 | 2.82 | 2.82 | 7.24 | 1.1 | 3.55 | 1.62 | 5.75 | 1.55 | 6.17 | 1.66 | 4.27
N=C(N)N/N=C/c1c(-c2cc(Cl)sc2Cl)nc2n1CCS2 | 1.82 | 16.2 | 10.2 | 24.5 | 11.2 | 22.4 | 8.71 | 17.4 | 10 | 20.4 | 10.5 | 22.9 | 10 | 20 | 8.13 | 15.1 | 12.3 | 22.9
Cc1cc(-c2nc3sccn3c2/C=N/NC(=N)N)c(C)s1 | 15.5 | 32.4 | 15.5 |  | 16.6 | 33.1 | 15.5 | 30.2 | 16.2 | 30.9 | 17.4 | 33.9 | 17.8 | 32.4 | 13.8 | 26.9 | 16.2 | 30.2
N=C(N)N/N=C/c1c(-c2ccsc2)nc2sccn12 | 14.1 | 29.5 | 6.92 | 24 | 15.1 | 30.2 | 15.1 | 28.8 | 17 | 31.6 | 15.5 | 31.6 | 14.8 | 29.5 | 14.8 | 28.8 | 17.4 | 31.6
CCOC(=O)c1nc2sc(Cl)cn2c1/C=N\NC(=N)N | 20.9 | 47.9 | 14.1 | 38.9 | 18.2 | 41.7 | 19.5 |  | 19.5 | 45.7 | 20.9 |  | 21.4 |  | 17 | 38.9 | 22.9 | 
N=C(N)N/N=C/c1c(-c2ccsc2)nc2n1CCS2 | 22.9 |  | 19.1 |  | 28.8 |  | 25.1 |  | 21.9 |  | 14.5 |  | 28.2 |  | 17.4 |  | 32.4 | 
